# Assay results of several laboratories.
# Protocols differ between the studies behind these lines.
# ADORA1: Adenosine receptor A1 (ADORA1, Homo sapiens, UniProt P30542)
# MMP7: Matrilysin (MMP7, Homo sapiens, UniProt P09237)
# USP5: Ubiquitin carboxyl-terminal hydrolase 5 (USP5, Homo sapiens, UniProt P45974)
SMILES,target,effect on,action,method,concentration,inhibition
COCCN(CCOC)C(=O)[C@@]12C[C@@H]1[C@@H](n1cnc3c(NC(C4CC4)C4CC4)nc(Cl)nc31)[C@H](O)[C@@H]2O,ADORA1,ligand displacement,,radioligand,10 µM,34%
c1ccc(C(NCCNC(c2ccccc2)c2ccccc2)c2ccccc2)cc1,MMP7,enzyme activity,inhibitor,,10 µM,-5%
Cn1c(=O)c2ncnnc2n(C)c1=O,USP5,enzyme activity,inhibitor,,17 µM,98%
C[C@H](C(=O)N[C@H]1COc2ccccc2[C@@H]1S(C)(=O)=O)c1ccc(F)cc1,MMP7,enzyme activity,inhibitor,,10 µM,-6%
C#Cc1n[nH]c2c(-c3cn(C(C)c4ccccn4)c(=O)[nH]c3=O)cc(F)cc12 (stereo not drawn),"Dual specificity protein kinase CLK1 (CLK1, Homo sapiens, UniProt P49759)",enzyme activity,inhibitor,,1 µM,3.7%
CNC(=O)[C@H](Cc1ccccc1)NC(=O)[C@H](CC(C)C)[C@H](CSc1cccs1)C(=O)NO,MMP7,enzyme activity,inhibitor,,10 nM,94%
OC[C@@]12C[C@@H]1[C@@H](n1cnc3c(NC(C4CCCC4)C4CCCC4)nc(Cl)cc31)[C@H](O)[C@@H]2O,ADORA1,ligand displacement,,radioligand,10 µM,11%
CN(C)C(=O)COC(=O)Cc1ccc(OC(=O)c2ccc(NC(=N)N)cc2)cc1,"Deubiquitinase OTUD6B (OTUD6B, Homo sapiens, UniProt Q8N6M0)",enzyme activity,inhibitor,,10 µM,1%
CN(CCN1CCC(OC(=O)Nc2ccccc2-c2ccccc2)CC1)C(=O)c1ccc(CN2CCC(C(N)=O)CC2)cc1,"Neuromedin-K receptor (TACR3, Homo sapiens, UniProt P29371)",ligand displacement,,radioligand,1 µM,1%
Cn1cc(-c2cc(F)cc(N3CCn4c(cc5c4CCCC5)C3=O)c2CO)cc(Nc2ccc(N3CCN(C4COC4)CC3)cn2)c1=O,"Inhibitor of nuclear factor kappa-B kinase subunit alpha (CHUK, Homo sapiens, UniProt O15111)",enzyme activity,inhibitor,,0.1 µM,14%
O[C@H]1[C@H](n2cnc3c(NC(C4CCCCC4)C4CCCCC4)nc(Cl)nc32)[C@H]2C[C@@]2(CF)[C@H]1O,ADORA1,ligand displacement,,radioligand,10 µM,47%
CCOC(=O)c1ccc(OC(=O)CCCCCNC(=N)N)cc1,USP5,enzyme activity,inhibitor,,10 µM,1%
C#Cc1n[nH]c2c(-c3cn([C@@H](C)c4ccccc4)c(=O)[nH]c3=O)cc(F)cc12,"Tyrosine-protein kinase receptor UFO (AXL, Homo sapiens, UniProt P30530)",enzyme activity,inhibitor,,0.1 µM,41.4%
N=C(N)c1ccc2cc(OC(=O)c3ccc(N=C(N)N)cc3)ccc2c1,USP5,enzyme activity,inhibitor,,10 µM,0%
COc1cc(Nc2ncc(F)c(Nc3ccc4c(n3)NC(=O)C(C)(C)O4)n2)cc(OC)c1OC,"Serine/threonine-protein kinase 32C (STK32C, Homo sapiens, UniProt Q86UX6)",binding,,competition with immobilised ligand,10 µM,0%
